Reference: ChEMBL document CHEMBL1154166, “Crystallographic study of a novel subnanomolar inhibitor provides insight on the binding interactions of alkenyldiarylmethanes with human immunodeficiency virus-1 reverse transcriptase” (J Med Chem, 2009)

How the values were obtained:
[1] = system: Human immunodeficiency virus 1; assay: Antiviral activity against HIV1 RF infected in human CEM-SS cells assessed as inhibition of virus-induced cytopathic effect by XTT assay; format: functional, organism-based; details: Human immunodeficiency virus 1, RF
Method in brief: (§1)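 XTT cytoprotection readout in CEM-SS cells infected with HIV-1 RF or with HIV-1 NL4-3 carrying RT K103N or Y181C. EC50 is the concentration giving 50% inhibition of virus-induced cytopathic effect.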

[2] = system: Human immunodeficiency virus 1; assay: Antiviral activity against NNRTI-resistant HIV1 NL4-3 with reverse transcriptase K103N mutation infected in human CEM-SS cells assessed as inhibition of virus-induced cytopathic effect by XTT assay; format: functional, organism-based; details: Human immunodeficiency virus 1, NL4-3, CEM-SS; method in brief: as §1
[3] = system: Human immunodeficiency virus 2; assay: Antiviral activity against HIV2 ROD infected in human MT4 cells assessed as inhibition of virus-induced cytopathic effect by MTT assay; format: functional, organism-based
Method in brief: (§2)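 Infected MT-4 cells (HIV-1 IIIB or HIV-2 ROD), protection from viral cytopathic effect read by MTT assay; EC50 = concentration giving 50% inhibition of cytopathic effect. CC50 from mock-infected MT-4 cells.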

[4] = system: Human immunodeficiency virus 1; assay: Antiviral activity against NNRTI-resistant HIV1 NL4-3 with reverse transcriptase Y181C mutation infected in human CEM-SS cells assessed as inhibition of virus-induced cytopathic effect by XTT assay; format: functional, organism-based; details: Human immunodeficiency virus 1, NL4-3, CEM-SS; method in brief: as §1
[5] = (§3) Cytotoxicity against human CEM-SS cells; format: cell-based; details: CEM-SS cells
Method in brief: (§4)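 Mock-infected CEM-SS cells, handled alongside the XTT antiviral assay. CC50 is the concentration causing death of 50% of cells.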

[6] = (§5) Stability in rat plasma; format: ADME, cell-free
Method in brief: (§6)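 Compound incubated in reconstituted rat plasma with 1,1-diphenylethylene internal standard; remaining compound quantified by reversed-phase C18 HPLC, 8:2 acetonitrile-water, column at room temperature; half-life per replicate from regression of concentration versus time, averaged over two replicates.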

[7] = (§7) Cytotoxicity against human MT4 cells; format: cell-based; details: MT4 cells
Method in brief: (§8)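 Mock-infected MT-4 cells, handled alongside the MTT antiviral assay run with HIV-1 IIIB and HIV-2 ROD. CC50 is the concentration causing death of 50% of cells.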

[8] = system: Human immunodeficiency virus 1; assay: Antiviral activity against HIV1 3B infected in human MT4 cells assessed as inhibition of virus-induced cytopathic effect by MTT assay; format: functional, organism-based; details: Human immunodeficiency virus 1, 3B; method in brief: as §2
CEM-SS = assay: as §3; format: cell-based; details: cem-ss; method in brief: as §4
[9] = biological target: Human immunodeficiency virus type 1 reverse transcriptase (Human immunodeficiency virus 1, UniProt Q72547); assay: Inhibition of HIV1 reverse transcriptase p66/p51 using poly(rC)-oligo)dG) as template
Method in brief: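 Purified recombinant HIV-1 RT p66/51 heterodimer; poly(rC)·oligo(dG) homopolymer template/primer; activity measured as 32P-labeled […] incorporated into nascent DNA across increasing inhibitor concentrations; IC50 derived.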

Plasma = assay: as §5; format: ADME, cell-free; method in brief: as §6
MT4 = assay: as §7; format: cell-based; details: mt4; method in brief: as §8

| SMILES | EC50 [1] [µM] | EC50 [2] [µM] | EC50 [3] | EC50 [4] [µM] | CC50 [5] [µM] | half-life [6] [min] | CC50 [7] [µM] | EC50 [8] [µM] | CC50 (CEM-SS) [µM] | IC50 [9] [µM] | t1/2 (Plasma) [min] | CC50 (MT4) [µM] |
| --- | --- | --- | --- | --- | --- | --- | --- | --- | --- | --- | --- | --- |
| COC(=O)CCCC=C(c1cc(Br)c(OC)c(C(=O)OC)c1)c1cc(Br)c(OC)c(C(=O)OC)c1 | 0.1 | 0.42 | Not Active | 6.1 | – | – | – | – | – | – | – | – |
| COC(=O)CCCC=C(c1cc(C#N)c(OC)c(C(=O)OC)c1)c1cc(C#N)c(OC)c(C(=O)OC)c1 | 0.7 | – | Not Active | – | 17 | 12.4 | > 100 | – | – | – | – | – |
| COC(=O)CCC/C=C(\c1cc(C)c(OC)c(C(=O)OC)c1)c1cc(C)c2oc(=O)n(C)c2c1 | – | – | Not Active | – | – | – | – | – | – | – | – | – |
| COc1c(C)cc(/C(=C\CCCc2nnc(C)o2)c2cc(C)c3oc(=O)n(C)c3c2)cc1C(=O)SC | 0.07 | > 100 | Not Active | > 100 | – | – | – | 0.18 | 3 | < 0.001 | 238 | 3.9 |
| Cc1ccnc2c1NC(=O)c1cccnc1N2C1CC1 [NEVIRAPINE] | – | 0.6 | – | 0.8 | – | – | – | – | – | – | – | – |
